{"data": "Published values of several laboratories", "RPS6KA4 N-terminal kinase domain": "Ribosomal protein S6 kinase alpha-4, N-terminal kinase domain (RPS6KA4, Homo sapiens, UniProt O75676)", "RPS6KA4": "Ribosomal protein S6 kinase alpha-4 (RPS6KA4, Homo sapiens, UniProt O75676)", "RPS6KA4 C-terminal kinase domain": "Ribosomal protein S6 kinase alpha-4, C-terminal kinase domain (RPS6KA4, Homo sapiens, UniProt O75676)", "note": "Lines come from different studies, so protocols differ."}
{"Compound": "O=C(N[C@H]1CCCCC/C=C\\C2C[C@@]2(C(=O)O)NC(=O)[C@@H]2C[C@@H](Oc3ccncc3)CN2C1=O)OC1CCCC1 (stereo partly shown)", "target": "RPS6KA4 N-terminal kinase domain", "read-out": "binding", "technique": "competition with immobilised ligand", "concentration": "1 µM", "endpoint": "remaining binding", "value": "100%"}
{"Compound": "COc1cc2ncnc(Nc3ccc(Oc4ccccc4)cc3C)c2cc1OC", "target": "RPS6KA4", "read-out": "enzyme activity", "action": "inhibitor", "concentration": "1 µM", "endpoint": "inhibition", "value": "1%"}
{"Compound": "CN(C)c1nccc(-c2cnn3ncccc23)n1", "target": "RPS6KA4 C-terminal kinase domain", "read-out": "binding", "technique": "competition with immobilised ligand", "concentration": "1 µM", "endpoint": "remaining binding", "value": "84%"}
{"Compound": "Cc1nc(C2CCN(C(=O)c3ccc(OC(F)(F)F)cc3N)CC2)c2ncc(N3CCN(C)CC3)cc2n1", "target": "RPS6KA4 N-terminal kinase domain", "read-out": "cell-free assay", "technique": "competition with immobilised ligand", "concentration": "1 µM", "endpoint": "remaining binding", "value": "100%"}
{"Compound": "CCN(CC)CCNC(=O)c1c(C)[nH]c(/C=C2\\C(=O)Nc3ccc(F)cc32)c1C", "target": "RPS6KA4", "read-out": "cell-free assay", "concentration": "0.5 µM", "endpoint": "remaining signal", "value": "50.8%"}
{"Compound": "CC(C)(C)c1nc(-c2cccc(NS(=O)(=O)c3c(F)cccc3F)c2F)c(-c2ccnc(N)n2)s1", "target": "RPS6KA4", "read-out": "enzyme activity", "action": "inhibitor", "technique": "radiometric", "concentration": "1 µM", "endpoint": "remaining activity", "value": "86%"}
{"Compound": "Cc1ccc(C(=O)NCc2ccsc2)cc1C#Cc1cn(C(C)C)c2ncnc(N)c12", "target": "RPS6KA4", "read-out": "enzyme activity", "action": "inhibitor", "concentration": "1 µM", "endpoint": "activity vs control", "value": "107%"}
{"Compound": "Cc1cc(NC(=O)c2cccc3cc(-c4cccc5[nH]nc(N)c45)ccc23)ccc1F", "target": "RPS6KA4", "read-out": "enzyme activity", "action": "inhibitor", "concentration": "0.1 µM", "endpoint": "activity vs control", "value": "103%"}
{"Compound": "Cc1ccc(NC(=O)c2ccc(C)c(C(F)(F)F)c2)cc1C#Cc1nn(C2CCC(O)CC2)c2ncnc(N)c12 (stereo not shown)", "target": "RPS6KA4", "read-out": "cell-free assay", "concentration": "10 µM", "endpoint": "remaining signal", "value": "70%"}
{"Compound": "CC(C)CC(=O)N1CCc2nc(-c3ccc(Br)cc3)nc(N(C)Cc3ccccc3)c2C1", "target": "RPS6KA4 N-terminal kinase domain", "read-out": "cell-free assay", "technique": "competition with immobilised ligand", "concentration": "0.1 µM", "endpoint": "remaining binding", "value": "74%"}
{"Compound": "CCCS(=O)(=O)Nc1ccc(F)c(C(=O)c2c[nH]c3ncc(-c4ccc(Cl)cc4)cc23)c1F", "target": "RPS6KA4", "read-out": "enzyme activity", "action": "inhibitor", "concentration": "1 µM", "endpoint": "inhibition", "value": "< 10%"}
{"Compound": "O=C1NC(=O)c2cc(Nc3ccc(F)cc3)c(Nc3ccc(F)cc3)cc21", "target": "RPS6KA4", "read-out": "cell-free assay", "concentration": "0.5 µM", "endpoint": "remaining signal", "value": "102%"}
{"Compound": "CCS(=O)(=O)c1cc2cc(C[C@@](O)(CC(C)(C)c3ccc(F)cc3C(N)=O)C(F)(F)F)[nH]c2cn1", "target": "RPS6KA4 N-terminal kinase domain", "read-out": "cell-free assay", "technique": "competition with immobilised ligand", "concentration": "1 µM", "endpoint": "remaining binding", "value": "78%"}
{"Compound": "Nc1ncnc2occ(-c3ccc(NC(=O)Nc4cc(C(F)(F)F)ccc4F)cc3)c12", "target": "RPS6KA4 C-terminal kinase domain", "read-out": "cell-free assay", "action": "inhibitor", "concentration": "20 µM", "endpoint": "remaining signal", "value": "68%"}
{"Compound": "O=C1Nc2ccc(Cl)cc2C1=Cc1cc(Cl)c(O)c(Cl)c1", "target": "RPS6KA4", "read-out": "cell-free assay", "concentration": "0.5 µM", "endpoint": "remaining signal", "value": "98%"}
{"Compound": "Cc1cc(-n2nc(Cc3cc(F)cc(C(F)(F)F)c3)nc2C)ccc1C(N)=O", "target": "RPS6KA4 N-terminal kinase domain", "read-out": "cell-free assay", "technique": "competition with immobilised ligand", "concentration": "1 µM", "endpoint": "remaining binding", "value": "95%"}
{"Compound": "Cn1cncc1C1=CN(c2ncnc3[nH]cnc23)CCS1", "target": "RPS6KA4", "read-out": "enzyme activity", "action": "inhibitor", "technique": "radiometric", "concentration": "50 nM", "endpoint": "inhibition", "value": "13.3%"}
{"Compound": "CC(=O)N1CCC(c2ccc(C(=O)NC(=N)N)cc2C(F)(F)F)CC1", "target": "RPS6KA4 C-terminal kinase domain", "read-out": "cell-free assay", "technique": "competition with immobilised ligand", "concentration": "1 µM", "endpoint": "remaining binding", "value": "100%"}
{"Compound": "Cc1sc(C(=O)NC2COC2)cc1-n1cc(NC(=O)Nc2c(F)cccc2Cl)cn1", "target": "RPS6KA4", "read-out": "enzyme activity", "action": "inhibitor", "concentration": "10 µM", "endpoint": "remaining activity", "value": "105%"}
{"Compound": "O=C(Nc1cccnn1)N1CC(C/C=C/c2cncc(Oc3ccc(C(F)(F)F)cn3)n2)C1", "target": "RPS6KA4 C-terminal kinase domain", "read-out": "cell-free assay", "technique": "competition with immobilised ligand", "concentration": "1 µM", "endpoint": "remaining binding", "value": "92%"}
{"Compound": "N[C@H]1CCN(c2nccc(-c3cnn4ncccc34)n2)C1", "target": "RPS6KA4 N-terminal kinase domain", "read-out": "binding", "technique": "competition with immobilised ligand", "concentration": "1 µM", "endpoint": "remaining binding", "value": "91%"}
{"Compound": "CNC(=O)c1cc(Oc2ccc(NC(=O)Nc3ccc(Cl)c(C(F)(F)F)c3)cc2)ccn1", "target": "RPS6KA4", "read-out": "cell-free assay", "concentration": "0.5 µM", "endpoint": "remaining signal", "value": "97.7%"}
{"Compound": "CCCOc1ccc(OC)c(F)c1C(=O)c1ccc(C(=O)N[C@@H]2CNC[C@H]2NC(=O)c2ccc3[nH]ncc3c2)cc1", "target": "RPS6KA4", "read-out": "enzyme activity", "action": "inhibitor", "concentration": "10 µM", "endpoint": "remaining activity", "value": "4%"}
{"Compound": "CC/C(=N\\NC(=O)NCc1cccc(O)c1)c1ccc(O)c(C)c1O", "target": "RPS6KA4", "read-out": "enzyme activity", "action": "inhibitor", "concentration": "0.1 µM", "endpoint": "inhibition", "value": "59.4%"}
{"Compound": "C[C@H]1CCN(c2nccc(-c3cnn4ncccc34)n2)C1", "target": "RPS6KA4 N-terminal kinase domain", "read-out": "binding", "technique": "competition with immobilised ligand", "concentration": "1 µM", "endpoint": "remaining binding", "value": "93%"}
{"Compound": "COc1cc(Cl)c(C(=O)N[C@@H](CN[C@H]2CC[C@@H](N)CC2)Cc2ccc(C#N)cc2)cc1-c1ccc(CN[C@H](C)c2ccc(C)cc2)o1", "target": "RPS6KA4", "read-out": "enzyme activity", "action": "inhibitor", "concentration": "1 µM", "endpoint": "remaining activity", "value": "77%"}
{"Compound": "CCCCNc1ncc2c(-c3ccc(F)cc3)nn(C[C@H]3CC[C@H](N)CC3)c2n1", "target": "RPS6KA4 N-terminal kinase domain", "read-out": "target engagement in cells", "action": "inhibitor", "technique": "chemoproteomics", "concentration": "20 mM", "endpoint": "inhibition", "value": "22%"}
{"Compound": "CC(C)(O)[C@H]1CC[C@H](Nc2ccc3ncc(-c4cccc(C(F)(F)F)c4)n3n2)CC1", "target": "RPS6KA4", "read-out": "enzyme activity", "action": "inhibitor", "concentration": "1 µM", "endpoint": "remaining activity", "value": "92.4%"}
{"Compound": "CN1CC(Oc2cnc(C#N)cc2-c2ccn3nc(NC(=O)C4CC4)cc3c2)C1", "target": "RPS6KA4", "read-out": "enzyme activity", "action": "inhibitor", "concentration": "1 µM", "endpoint": "inhibition", "value": "-1%"}
{"Compound": "CC1CCCN1c1nccc(-c2cnn3ncccc23)n1 (stereo not shown)", "target": "RPS6KA4 N-terminal kinase domain", "read-out": "binding", "technique": "competition with immobilised ligand", "concentration": "1 µM", "endpoint": "remaining binding", "value": "99%"}
{"Compound": "Cc1cc(C)c(-n2ccn3nc(-c4cccnc4)cc23)cc1NC(=O)c1cc(C#N)cc(S(F)(F)(F)(F)F)c1", "target": "RPS6KA4 C-terminal kinase domain", "read-out": "cell-free assay", "technique": "competition with immobilised ligand", "concentration": "0.1 µM", "endpoint": "remaining binding", "value": "79.3%"}
